Test results published in ChEMBL document CHEMBL1153393, “Discovery of N-(4-methoxyphenyl)-N,2-dimethylquinazolin-4-amine, a potent apoptosis inducer and efficacious anticancer agent with high blood brain barrier penetration” (J Med Chem, 2009).
Active and inactive are the calls of the source. No cut-off for these calls is given here.

Experiments:
T47D [1] = assay: Induction of apoptosis in human T47D cells assessed as S phase DNA content at 5 nM after 48 hrs by using propidium iodide staining by flow cytometry; assay type: functional
Procedure, shortened: (§1)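 T47D cells treated with 5 nM for 24 or 48 h, then stained with propidium iodide. DNA content analysed by flow cytometry, with cells scored in G1, G2/M and subdiploid (sub-G1) populations against untreated control.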

T47D [2] = assay: Induction of apoptosis in human T47D cells assessed as S phase DNA content at 5 nM after 24 hrs by using propidium iodide staining by flow cytometry; assay type: functional; procedure, shortened: as §1
T47D [3] = assay: Induction of apoptosis in human T47D cells assessed as G1 phase DNA content at 5 nM after 48 hrs by using propidium iodide staining by flow cytometry; assay type: functional; procedure, shortened: as §1
T47D [4] = assay: Induction of apoptosis in human T47D cells assessed as G1 phase DNA content at 5 nM after 24 hrs by using propidium iodide staining by flow cytometry; assay type: functional; procedure, shortened: as §1
HCT-116 [5] = assay: Induction of apoptosis in human HCT116 cells assessed as caspase activation after 24 hrs by HTS assay; assay type: functional, cell-based; settings: HCT-116, 24 h
Procedure, shortened: (§2)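 Cell-based caspase HTS assay. Cells plated with various concentrations and incubated 24 h at 37 °C, then given fluorogenic caspase substrate N-(Ac-DEVD)-N'-ethoxycarbonyl-R110. EC50 reported as mean ± SEM of three or more experiments.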

SNU-398 [6] = assay: Induction of apoptosis in human SNU398 cells assessed as caspase activation after 24 hrs by HTS assay; assay type: functional, cell-based; settings: SNU-398, 24 h; procedure, shortened: as §2
T47D [7] = assay: Growth inhibition of human T47D cells after 48 hrs by celltiter assay; assay type: functional
Procedure, shortened: (§3)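 Cells ATCC-sourced, in 96-well format, exposed to serial concentrations for 48 h. Survival quantitated by CellTiter-Glo luminescence. GI50 reported as mean ± SEM of three or more experiments.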

HCT-116 [8] = assay: Growth inhibition of human HCT116 cells after 48 hrs by celltiter assay; assay type: functional; settings: HCT-116, 48 h; procedure, shortened: as §3
SNU-398 [9] = assay: Growth inhibition of human SNU398 cells after 48 hrs by celltiter assay; assay type: functional; settings: SNU-398, 48 h; procedure, shortened: as §3
T47D [10] = assay: Induction of apoptosis in human T47D cells assessed as sub-diploid DNA content at 5 nM after 24 hrs by using propidium iodide staining by flow cytometry; assay type: functional; procedure, shortened: as §1
T47D [11] = assay: Induction of apoptosis in human T47D cells assessed as sub-diploid DNA content at 5 nM after 48 hrs by using propidium iodide staining by flow cytometry; assay type: functional; procedure, shortened: as §1
T47D [12] = assay: Induction of apoptosis in human T47D cells assessed as G2/M DNA content at 5 nM after 24 hrs by using propidium iodide staining by flow cytometry; assay type: functional; procedure, shortened: as §1
Jurkat [13] = assay: Induction of apoptosis in human Jurkat cells assessed as sub-diploid DNA content at 10 nM after 18 hrs by flow cytometry; assay type: functional
Jurkat [14] = assay: Induction of apoptosis in human Jurkat cells assessed as sub-diploid DNA content at 10 nM after 18 hrs by flow cytometry in presence of caspase inhibitor MX-1013; assay type: functional
Brain = assay: AUC (0 to infinity) in C57BL/6 mouse brain at 2.5 mg/kg, iv; assay type: ADME, organism-based; set-up: time infinity, dose 2.5 mg/kg, route intravenous; settings: in vivo
Procedure, shortened: (§4)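 Mice given a single iv dose of 2.5 mg/kg. Plasma from blood samples and homogenized whole brain collected over time and analyzed by LC-MS/MS. Brain/plasma ratio is taken from the AUCs of the concentration-time curves.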

MX1 [15] = assay: Antitumor activity against human MX1 cells xenografted in Crl:Nu/Nu-nuBR mouse assessed as tumor growth inhibition at 7.5 mg/kg, iv administered once weekly for 3 weeks; assay type: functional, organism-based; set-up: dose 7.5 mg/kg
MX1 [16] = assay: Antitumor activity against human MX1 cells xenografted in Crl:Nu/Nu-nuBR mouse assessed as tumor growth inhibition at 10 mg/kg, iv administered once weekly for 3 weeks; assay type: functional, organism-based; set-up: dose 10 mg/kg
MX1 [17] = assay: Antitumor activity against human MX1 cells xenografted in Crl:Nu/Nu-nuBR mouse assessed as tumor growth inhibition at 5 mg/kg, iv administered once weekly for 3 weeks; assay type: functional, organism-based; set-up: dose 5 mg/kg
Plasma = assay: AUC (0 to infinity) in C57BL/6 mouse plasma at 2.5 mg/kg, iv; assay type: ADME, organism-based; set-up: time infinity, dose 2.5 mg/kg, route intravenous; settings: in vivo; procedure, shortened: as §4
[18] = Ratio of AUC (0 to infinity) in C57BL/6 mouse brain to AUC (0 to infinity) in C57BL/6 mouse plasma at 2.5 mg/kg, iv; assay type: ADME, organism-based; set-up: dose 2.5 mg/kg, route intravenous; settings: read-out: Ratio AUC; procedure, shortened: as §4
T47D [19] = assay: Induction of apoptosis in human T47D cells assessed as subdiploid DNA content at 5 nM after 48 hrs by using propidium iodide staining by flow cytometry
T47D [20] = assay: Induction of apoptosis in human T47D cells assessed as caspase activation after 24 hrs by HTS assay; assay type: functional, cell-based; procedure, shortened: as §2
[21] = Drug level in rhesus monkey cerebrospinal fluid; assay type: ADME, tissue-based, Macaca mulatta; settings: in vivo
[22] = Drug level in rhesus monkey cerebrospinal fluid at 7.5 mg/kg, iv after 24 hrs; assay type: ADME, organism-based, Macaca mulatta; set-up: dose 7.5 mg/kg, route intravenous; settings: in vivo

| EC50 (HCT-116 [5]) [nM] | EC50 (SNU-398 [6]) [nM] | EC50 (T47D [20]) [nM] | SMILES | further results |
| --- | --- | --- | --- | --- |
| 3 | 2 |  | COc1ccc(N(C)c2nc(C)nc3ccccc23)cc1 [VERUBULIN] | Activity (T47D [1]): 16%; Activity (T47D [2]): 10%; Activity (T47D [3]): 14%; Activity (T47D [4]): 15%; GI50 (T47D [7]): 6 nM; GI50 (HCT-116 [8]): 6 nM; GI50 (SNU-398 [9]): 3 nM; Activity (T47D [10]): 15%; Activity (T47D [11]): 34%; Activity (T47D [12]): 58%; Activity (Jurkat [13]): 68%; Activity (Jurkat [14]): 11%; AUC (Brain): 11459 ng/mL; Activity (MX1 [15]): Active; Activity (MX1 [16]): Active; Activity (MX1 [17]): Active; AUC (Plasma): 686 ng/mL; Kp [18]: 16; Activity (T47D [19]): 34% |
| 4 | 4 | 4 | CCOc1ccc(N(C)c2nc(C)nc3ccccc23)cc1 |  |
| 1300 | 620 | 740 | Cc1nc(N(C)c2ccc([N+](=O)[O-])cc2)c2ccccc2n1 |  |
|  |  |  | Cc1ccc(NC(=O)c2ccc(CN3CCN(C)CC3)cc2)cc1Nc1nccc(-c2cccnc2)n1 [IMATINIB] | Drug uptake [21]: 5% |
| 48 |  | 48 | COc1ccc(N(C)c2nc(CCl)nc3ccccc23)cc1 |  |
| 36 | 20 | 23 | COc1ccc(N(C)c2nc(NN)nc3ccccc23)cc1 |  |
|  |  |  | COc1ccc(S(=O)(=O)Nc2cccnc2Nc2ccc(O)cc2)cc1 [ABT-751] | Drug uptake [22]: 1.1% |
| 33 | 20 | 15 | Cc1nc(N(C)c2ccc(N(C)C)nc2)c2ccccc2n1 |  |
| 130 |  | 86 | Cc1nc(N(C)c2ccc(O)cc2)c2ccccc2n1 |  |
| 83 | 66 | 59 | CC(=O)Nc1ccc(N(C)c2nc(C)nc3ccccc23)cc1 | Kp [18]: 0.74 |
| 44 | 18 | 16 | COc1ccc(N(C)c2nc(C)nc3ccccc23)nc1 |  |
| 11 |  | 9 | Cc1nc(N(C)c2ccc(OC(F)F)cc2)c2ccccc2n1 |  |
| 2600 | 2000 | 1800 | COc1ccc(N(C)c2nc(CN(C)C)nc3ccccc23)cc1 |  |
| 26 |  | 31 | CCc1ccc(N(C)c2nc(C)nc3ccccc23)cc1 |  |
| 9 | 10 | 9 | COc1ccc(N(C)c2nc(N(C)C(C)=O)nc3ccccc23)cc1 |  |
| 460 | 270 | 290 | COc1ccc(N(C)c2nc(NC/C=C(\C)CCC=C(C)C)nc3ccccc23)cc1 |  |

| EC50 (HCT-116 [5]) [nM] | EC50 (SNU-398 [6]) [nM] | EC50 (T47D [20]) [nM] | SMILES | further results |
| --- | --- | --- | --- | --- |
| 14 | 13 | 10 | COc1ccc(N(C)c2nc(C)nc3ccccc23)cc1OC |  |
| 630 | 390 | 420 | Cc1nc(N(C)c2ccc(F)cc2)c2ccccc2n1 |  |
| 4 | 2 | 2 | COc1ccc(N(C)c2nc(CO)nc3ccccc23)cc1 |  |
| 250 | 170 | 180 | Cc1nc(N(C)c2ccc(N)cc2)c2ccccc2n1 | Kp [18]: 0.9 |
| 2 | 2 | 2 | COc1ccc(N(C)c2nc(C)nc3ccccc23)cc1F |  |
| 4 | 4 | 4 | COc1ccc(N(C)c2nc(C)nc3ccccc23)c(F)c1 |  |
| 2 | 1 | 2 | COc1ccc(N(C)c2nc(CF)nc3ccccc23)cc1 |  |
| 9 | 5 | 8 | CNc1nc(N(C)c2ccc(OC)cc2)c2ccccc2n1 |  |
| 3 |  | 3 | CSc1ccc(N(C)c2nc(C)nc3ccccc23)cc1 |  |
| 12 | 11 | 11 | Cc1nc(N(C)c2ccc(N=[N+]=[N-])cc2)c2ccccc2n1 |  |
| 2 | 2 | 2 | COc1ccc(N(C)c2nc(Cl)nc3ccccc23)cc1 |  |
| 19 |  | 16 | Cc1nc(N(C)c2ccc(N(C)C)cc2)c2ccccc2n1 |  |
|  |  |  | COc1ccc(N(C)c2nc(C)nc3ccccc23)cn1 | Kp [18]: 5.8 |
| 75 | 49 | 53 | COc1cnc(N(C)c2nc(C)nc3ccccc23)cn1 | Kp [18]: 1.9 |
| 43 | 33 | 15 | COc1ccc(N(C)c2nc(N(C)C)nc3ccccc23)cc1 | Kp [18]: 4 |
